Experimental data published in BindingDB's records for doi:10.1021/acsmedchemlett.0c00208 (University of Bonn, 2020).

Biological target: T1, N-arachidonyl glycine receptor (Homo sapiens, UniProt Q14330)
T1 sequence (Q14330 whole entry): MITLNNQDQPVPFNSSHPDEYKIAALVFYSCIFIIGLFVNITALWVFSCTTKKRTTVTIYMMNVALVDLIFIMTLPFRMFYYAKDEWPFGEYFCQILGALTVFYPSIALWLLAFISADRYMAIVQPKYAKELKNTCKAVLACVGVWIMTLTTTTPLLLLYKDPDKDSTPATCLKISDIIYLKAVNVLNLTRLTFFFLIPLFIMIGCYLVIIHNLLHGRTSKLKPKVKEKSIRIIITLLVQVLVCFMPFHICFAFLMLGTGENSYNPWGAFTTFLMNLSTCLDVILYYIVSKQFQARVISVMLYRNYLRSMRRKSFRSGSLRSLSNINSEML
Test: […] at Prolink1-tagged human GPR18 receptor expressed in CHO cells assessed as […] by measuring 2-(3-(6-(4-chlorophenoxy)hexyloxy)benzylidene)-6,7-dihydro-2H-imidazo[2,1-b][1,3]thiazin-3(5H)-one IC50 at 1 uM after 90 mins by beta-galactosidase based topcount luminescence analysis
Method in brief: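 Human GPR18 stably expressed in CHO cells, β-arrestin enzyme complementation. Antagonist concentration-inhibition curves run against a fixed 1 μM agonist stimulus. IC50 and maximal inhibition derived from curves; means of three independent experiments, each in duplicate.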

- IC50: 944 nM
SMILES: Cn1c(=O)c2c(nc3n2CCCN3CCc2c[nH]c3ccccc23)n(C)c1=O [9-(2-(1H-indol-3-yl)ethyl)-1,3-dimethyl-6,7,8,9-tetrahydropyrimido[1,2-a]purine-2,4(1H,3H)-dione]
